Measured values: paper PMC9424334 (Biomolecules & Therapeutics, 2022)

What was measured:
Type in all cases: cell-based, human
[1] = system: cleaved caspase-3 in MM.1S and RPMI8226 cells; experiment: Immunoblotting for cleaved caspase-3; conditions: 1000 nM
Procedure, shortened: (§1)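 Total lysates were made in RIPA buffer with protease/phosphatase inhibitors, quantified by BCA and immunoblotted, with chemiluminescence detection and GAPDH normalisation. Data are mean ± SEM; one-way ANOVA vs control.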

[2] = system: DACT family in MM.1S cells; experiment: Immunoblotting of DACT family expression; conditions: 24 h
Procedure, shortened: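 Total lysates were prepared in RIPA buffer with protease/phosphatase inhibitors and immunoblotted for DACT1, DACT2 and DACT3, normalised to GAPDH with chemiluminescence detection. Data are mean ± SEM.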

[3] = system: acetylation of histone H3, H4 and tubulin in MM.1S cells; experiment: Immunoblotting of acetylated proteins; conditions: 30-1000 nM, 6 h
Procedure, shortened: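 Histones were extracted afterwards, and acetylation of histone H3, H4 and tubulin was assessed by immunoblotting with chemiluminescence detection.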

[4] = system: cyclin D1 and CDK4 in MM.1S and RPMI8226 cells; experiment: Immunoblotting for CDK4 and cyclin D1; conditions: MM.1S cells, higher concentration ranges, 24 h
Procedure, shortened: as §1

O=C(CCCCCCC(=O)Nc1ccccc1)NO [SAHA, Suberoylanilide hydroxamic acid]
cleaved caspase-3 [1]: only marginally increased | protein expression of DACT3 ([2]; 3000 nM): significantly enhanced | protein expression of DACT1 and DACT2 [2]: not altered | acetylation intensity of histone H3 and H4 [3]: increased | acetylation of tubulin [3]: increased | expression level of CDK4 and Cyclin D1 [4]: reduced
